Activity calls are given as the source filed them. No cut-off for these calls is given here.
Experiments:
[1] = tested on: HeLa; assay: Cytotoxicity against human HeLa cells assessed as reduction in cell viability using compound addition to cell culture cells in lag phase of growth and incubated for 48 hrs by MTT assay; format: functional, cell-based; settings: Homo sapiens, HeLa, 48 h; read-out: IC50
[2] = tested on: HeLa; assay: Cytotoxicity against human HeLa cells assessed as reduction in cell viability using compound addition to cell culture cells in log phase of growth and incubated for 48 hrs by MTT assay; format: functional, cell-based; settings: Homo sapiens, HeLa, 48 h; read-out: IC50
[3] = tested on: A549; assay: Cytotoxicity against human A549 cells assessed as reduction in cell viability using compound addition to cell culture cells in lag phase of growth and incubated for 48 hrs by MTT assay; format: functional, cell-based; settings: Homo sapiens, A549, 48 h; read-out: IC50
[4] = tested on: A549; assay: Cytotoxicity against human A549 cells assessed as reduction in cell viability using compound addition to cell culture cells in log phase of growth and incubated for 48 hrs by MTT assay; format: functional, cell-based; settings: Homo sapiens, A549, 48 h; read-out: IC50
[5] = tested on: MCF7; assay: Cytotoxicity against human MCF7 cells assessed as reduction in cell viability using compound addition to cell culture cells in lag phase of growth and incubated for 48 hrs by MTT assay; format: functional, cell-based; settings: Homo sapiens, MCF7, 48 h; read-out: IC50
[6] = tested on: MCF7; assay: Cytotoxicity against human MCF7 cells assessed as reduction in cell viability using compound addition to cell culture cells in log phase of growth and incubated for 48 hrs by MTT assay; format: functional, cell-based; settings: Homo sapiens, MCF7, 48 h; read-out: IC50
[7] = tested on: Vero; assay: Cytotoxicity against African green monkey Vero cells assessed as reduction in cell viability using compound addition to cell culture cells in lag phase of growth and incubated for 48 hrs by MTT assay; format: cell-based, Chlorocebus sabaeus; settings: Chlorocebus sabaeus, Vero, 48 h; read-out: IC50
[8] = tested on: Vero; assay: Cytotoxicity against African green monkey Vero cells assessed as reduction in cell viability using compound addition to cell culture cells in log phase of growth and incubated for 48 hrs by MTT assay; format: cell-based, Chlorocebus sabaeus; settings: Chlorocebus sabaeus, Vero, 48 h; read-out: IC50
[9] = tested on: MCF7; assay: Ratio of IC50 for cytotoxicity against human MCF7 cells using compound addition to cell culture cells in lag phase of growth and incubated for 48 hrs by MTT assay to IC50 for cytotoxicity against human MCF7 cells using compound addition to cell culture cells in log phase of growth and incubated for 48 hrs by MTT assay; format: functional
[10] = tested on: HeLa; assay: Induction of apoptosis in human HeLa cells assessed as […] by measuring pNA release level at 32 uM incubated for 8 hrs using c-DEVD-pNA substrate by colorimetric assay; format: functional, cell-based
Summary of the method: (§1)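 HeLa cells in DMEM with 10% FBS were exposed for 4 h (fixed 24 or 32 level for 8 h). Staurosporine for 4 h served as the positive control. Cells were lysed at 4 °C for 10 min and centrifuged, and supernatant protein was measured by Bradford. Caspase-3 activity was read colorimetrically as nmol pNA/min/mL, with treated/untreated OD ratios. Values are means ± SD of three independent experiments in triplicate.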

[11] = tested on: HeLa; assay: Induction of apoptosis in human HeLa cells assessed as increase in caspase-3 activity by measuring pNA release level at 8 uM incubated for 4 hrs using c-DEVD-pNA substrate by colorimetric assay; format: functional; summary of the method: as §1
[12] = tested on: HeLa; assay: Induction of apoptosis in human HeLa cells assessed as increase in caspase-3 activity by measuring pNA release level at 12 uM incubated for 4 hrs using c-DEVD-pNA substrate by colorimetric assay; format: functional; summary of the method: as §1
[13] = tested on: HeLa; assay: Induction of apoptosis in human HeLa cells assessed as increase in caspase-3 activity by measuring pNA release level at 16 uM incubated for 4 hrs using c-DEVD-pNA substrate by colorimetric assay; format: functional; summary of the method: as §1
[14] = tested on: HeLa; assay: Induction of apoptosis in human HeLa cells assessed as increase in caspase-3 activity by measuring pNA release level at 24 uM incubated for 4 hrs using c-DEVD-pNA substrate by colorimetric assay; format: functional; summary of the method: as §1
[15] = tested on: HeLa; assay: Induction of apoptosis in human HeLa cells assessed as increase in caspase-3 activity by measuring pNA release level at 32 uM incubated for 4 hrs using c-DEVD-pNA substrate by colorimetric assay; format: functional; summary of the method: as §1
[16] = tested on: HeLa; assay: Induction of apoptosis in human HeLa cells assessed increase in DNA fragmentation at 16 uM incubated for 12 hrs by ethidium bromide staining based agarose gel electrophoresis; format: functional, cell-based
Summary of the method: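 HeLa cells were incubated with the compounds at varying concentrations for 12 or 24 h. Controls were DMSO (solvent) and staurosporine 2 µM (positive). Adherent and floating cells were pooled, centrifuged at 500 g and washed twice in cold PBS. Genomic DNA was extracted with a kit, run on 1.8% agarose, stained with ethidium bromide and viewed under UV.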

[17] = tested on: HeLa; assay: Induction of apoptosis in human HeLa cells assessed increase in apoptotic nuclei formation at 8 uM incubated for 12 hrs by Hoechst 33342 staining based fluorescence microscopy; format: functional
[18] = tested on: HeLa; assay: Induction of cell cycle arrest in human HeLa cells assessed increase in subG1 phase accumulation at 24 uM incubated for 12 hrs by 33342 propidium iodide based flow cytometry relative to untreated control; format: functional
[19] = tested on: HeLa; assay: Induction of apoptosis in human HeLa cells at 12 uM incubated for 4 hrs by annexin V and propidium iodide staining based flow cytometry; format: functional, cell-based
[20] = tested on: HeLa; assay: Induction of cell cycle arrest in human HeLa cells assessed increase in hypoploid phase accumulation at 24 uM incubated for 12 hrs by […] propidium iodide based flow cytometry relative to untreated control; format: functional
[21] = tested on: HeLa; assay: Induction of apoptosis in human HeLa cells assessed increase in phosphatidylserine externalization at 2 uM incubated for 4 hrs by annexin V and propidium iodide staining based flow cytometry; format: functional, cell-based
[22] = tested on: HeLa; assay: Induction of apoptosis in human HeLa cells assessed as increase in caspase-3 activity by measuring pNA release level at 24 uM incubated for 8 hrs using c-DEVD-pNA substrate by colorimetric assay; format: functional; summary of the method: as §1
[23] = tested on: HeLa; assay: Induction of apoptosis in human HeLa cells at 10 uM incubated for 4 hrs by annexin V and propidium iodide staining based flow cytometry; format: functional, cell-based

Structure (SMILES) | IC50 [1] | IC50 [2] | IC50 [3] | IC50 [4] | IC50 [5] | IC50 [6] | IC50 [7] | IC50 [8] | Ratio IC50 [9] | Activity [10] | Activity [11] | Activity [12] | Activity [13] | Activity [14] | Activity [15] | Activity [16] | Activity [17] | fold change (FC) [18] | other results
CC1=C(COC(=O)c2ccoc2)C(=O)O[C@@H]([C@@H](C)[C@H]2CC[C@H]3[C@@H]4C[C@H]5O[C@]56[C@@H](O)C=CC(=O)[C@]6(C)[C@H]4CC[C@]23C)C1 | 2.5 µM | 1.1 µM | 2.3 µM | 3.3 µM | 3 µM | 1 µM | 2.8 µM | 0.7 µM | >3 | Active | 0.44 nmol/min/mL | 0.68 nmol/min/mL | 0.62 nmol/min/mL | 1.01 nmol/min/mL | 1.63 nmol/min/mL | – | – | – | –
CC1=C(COC(=O)C(C)(C)C)C(=O)O[C@@H]([C@@H](C)[C@H]2CC[C@H]3[C@@H]4C[C@H]5O[C@]56[C@@H](O)C=CC(=O)[C@]6(C)[C@H]4CC[C@]23C)C1 | 0.8 µM | 1.7 µM | 1.8 µM | 2.1 µM | 0.3 µM | 0.4 µM | 0.4 µM | 0.5 µM | – | Active | 0.26 nmol/min/mL | 0.61 nmol/min/mL | 0.78 nmol/min/mL | 1.04 nmol/min/mL | 0.93 nmol/min/mL | Active | 28% | 4 - 6 | Activity [19]: Active
CCCC(=O)OCC1=C(C)C[C@H]([C@@H](C)[C@H]2CC[C@H]3[C@@H]4C[C@H]5O[C@]56C(=O)C=CC(=O)[C@]6(C)[C@H]4CC[C@]23C)OC1=O | 8.3 µM | 7.9 µM | 6.7 µM | 4.3 µM | 11.5 µM | 2.8 µM | 3.8 µM | 2.1 µM | >3 | – | – | – | – | – | – | – | – | – | –
CC1=C(CO)C(=O)O[C@@H]([C@@H](C)[C@H]2CC[C@H]3[C@@H]4C[C@H]5O[C@]56[C@@H](O)C=CC(=O)[C@]6(C)[C@H]4CC[C@]23C)C1 [WITHAFERIN A] | – | 6.3 µM | – | 10.1 µM | – | 1.3 µM | – | 6.6 µM | 2.8 | – | 0.35 nmol/min/mL | 0.41 nmol/min/mL | 0.47 nmol/min/mL | 0.55 nmol/min/mL | 1.12 nmol/min/mL | – | – | 4 - 6 | Activity [20]: 11.3%; Activity [21]: Active; Activity [22]: 0.6 to 1.9 nmol/min/mL
CC1=C(COC(=O)C(C)(C)C)C(=O)O[C@@H]([C@@H](C)[C@H]2CC[C@H]3[C@@H]4C[C@H]5O[C@]56[C@@H](OC(=O)C(C)(C)C)C=CC(=O)[C@]6(C)[C@H]4CC[C@]23C)C1 | 0.9 µM | 2.4 µM | 4.1 µM | 4.6 µM | 0.6 µM | 1.2 µM | 0.4 µM | 0.5 µM | – | Active | 0.26 nmol/min/mL | 0.25 nmol/min/mL | 0.28 nmol/min/mL | 0.54 nmol/min/mL | 0.63 nmol/min/mL | Active | 15% | 4 - 6 | Activity [23]: Active

Source: ChEMBL document CHEMBL4190346, “Structure-based design, synthesis, and biological evaluation of withaferin A-analogues as potent apoptotic inducers” (Eur J Med Chem, 2017)
